Assay results from different studies.
Protocols differ between the studies behind these lines.
Organism: Escherichia coli
Read-out: microbial growth

Structure (SMILES)	test	system	setting	MIC
CCCCCCC/C=C/C(=O)N1C(=O)/C(=C(/C)O)C(=O)C1Cc1ccc(OC(C)(C)C)cc1 (stereo not drawn)	–	K12, K12	–	> 200 µg/mL
N=C(N)c1ccc(OCc2ccccc2COc2ccc(C(=N)N)cc2)cc1	broth dilution	BW25113	–	> 200 µg/mL
Cc1cc(C)n(C(=O)c2ccc(-n3c(C)ccc3C)cc2)n1	broth dilution	ATCC10536	18 h	250 µg/mL
C[C@@H](O)[C@H]1C(=O)N2C(C(=O)O)=C(S[C@@H]3CN[C@H](C(=O)N(C)C)C3)[C@H](C)[C@H]12	broth dilution	–	24 h	0.0312 µg/mL
CC(C)(O/N=C(\C(=O)N[C@@H]1C(=O)N2C(C(=O)[O-])=C(C[n+]3ccccc3)CS[C@H]12)c1csc(N)n1)C(=O)O	broth dilution	ATCC25922	–	0.25 µg/mL
Cc1ccc2nc(-c3ccc([N+](=O)[O-])cc3)n(Cc3ccc(Cl)cc3)c2c1	broth dilution	ATCC25922	–	64 µg/mL
C/C(=C\c1ccc(C#N)cc1)C(=O)Nc1ccc(C(=O)N[C@@H](CC(N)=O)C(=O)Nc2ccc(C(=O)Nc3ccc(C(=O)Nc4ccc(C(=O)O)cc4)c(O)c3OCC(C)C)cc2)cc1	–	DSM1116	–	0.5 µg/mL
CC1(C)S[C@@H]2[C@H](NC(=O)[C@H](N)c3ccccc3)C(=O)N2[C@H]1C(=O)O	broth dilution	ATCC25922	–	8 µg/mL
O=C(Nc1ccc([N+](=O)[O-])cc1F)c1ccccc1O	broth dilution	ATCC25922	–	> 64 µg/mL
CN(C)c1ccc(-c2nc3ccccc3[nH]2)cc1	broth dilution	ATCC25922	–	64 µg/mL
CC(C)Oc1c(-n2cc(-c3ccc(NC(=O)C(CC(N)=O)NC(=O)c4ccc(NC(=O)c5ccc(C#N)cc5)cc4)cc3)nn2)ccc(C(=O)Nc2ccc(C(=O)O)cc2)c1O (stereo not drawn)	–	DSM1116	–	0.06 µg/mL
O=C(CCc1ccc(O)c(O)c1)NCCCCCCCC[P+](c1ccccc1)(c1ccccc1)c1ccccc1.[Br-]	broth dilution	ATCC25922	18 h	> 32 µg/mL
CO[C@H]1/C=C/O[C@@]2(C)Oc3c(C)c(O)c4c(O)c(c(/C=N/N5CCN(C)CC5)c(O)c4c3C2=O)NC(=O)/C(C)=C\C=C\[C@H](C)[C@H](O)[C@@H](C)[C@@H](O)[C@@H](C)[C@H](OC(C)=O)[C@@H]1C	–	ATCC25922	–	4 µg/mL
CCn1cc(C(=O)O)c(=O)c2cc(F)c(N3CCNCC3)cc21	broth dilution	ATCC 8739, ATCC8739	–	1 µM
CCCCCCC/C=C/C(=O)N1C(=O)/C(=C(\O)c2ccc(O)cc2)C(=O)C1CC(C)C (stereo not drawn)	–	K12, K12	–	> 200 µg/mL
Cc1ccc2nc(-c3cccc(O)c3)[nH]c2c1	broth dilution	ATCC25922	–	64 µg/mL
C[C@@H](O)[C@H]1C(=O)N2C(C(=O)O)=C(SCCN=CN)C[C@H]12	broth dilution	KCTC1682	16 h	0.5 µM
O=C(Nc1ncc([N+](=O)[O-])s1)c1cccc(C(F)(F)F)c1	–	–	–	< 50 µM
Cc1ccc(C)n1-c1ccc(-c2nnc(-c3ccccc3Cl)[nH]2)cc1	broth dilution	ATCC10536	18 h	250 µg/mL
N=C(N)c1ccc(OCc2ccc(-c3ccccc3)cc2COc2ccc(C(=N)N)cc2)cc1	broth dilution	W3110	–	> 200 µg/mL
CCCCCCCCCCCC(=O)Oc1c(C)c(O)c(C(=O)/C=C/c2ccccc2)c(OC)c1C	broth dilution	ATCC25922	–	5000 µg/mL
N=C(N)c1ccc(OCCCCCCCCCCCOc2ccc(C(=N)N)cc2)cc1	–	BW25113	–	50 µg/mL
Clc1ccc(NCc2ccc(Oc3ccccn3)cc2)cc1	–	–	–	> 50 µg/mL
Cc1c(CN(C)C(=O)/C=C/c2cnc3c(c2)CC(NC(=O)OC(C)(C)C)C(=O)N3)oc2ccccc12 (stereo not drawn)	broth dilution	MG1655	clinical isolate	> 32 µg/mL
COc1cc(C(=O)Nc2ccc(C(=O)N[C@@H](CC(N)=O)C(=O)Nc3ccc(C(=O)Nc4ccc(C(=O)Nc5ccc(C(=O)O)cc5)c(O)c4OC(C)C)cc3)cc2)ccc1C#N	–	DSM1116	–	< 0.03 µg/mL
CCCCCCC#Cc1cncc(-c2nnc(SCc3ccc(Cl)c(F)c3)n2C)c1	–	–	–	≥ 20 µg/mL
CC(C)Oc1c(NC(=O)c2ccc(NC(=O)[C@H](CC(N)=O)NC(=O)c3ccc(NC(=O)c4cccc([N+](=O)[O-])c4)cc3)cc2)ccc(C(=O)Nc2ccc(C(=O)O)cc2)c1O	–	DSM1116	–	> 64 µg/mL

Structure (SMILES)	test	system	setting	MIC
CCCCCCC/C=C/C(=O)N1C(=O)/C(=C(/C)O)C(=O)C1CCC(=O)O (stereo not drawn)	–	K12, K12	–	> 200 µg/mL
CC1=NN(CNc2ccc(Cl)cc2)C(=O)C1=NNn1c(-c2ccccc2)nc2ccccc2c1=O	broth dilution	–	24 h	51.5 µM
CCCCCCC/C=C/C(=O)N1C(=O)/C(=C(\O)c2ccc(F)cc2)C(=O)C1CC(C)C (stereo not drawn)	–	K12, K12	–	> 200 µg/mL
c1ccc(NCc2ccc(Oc3ccccn3)cc2)cc1	–	–	–	> 25 µg/mL
N=C(N)c1ccc(OCCC(CCOc2ccc(C(=N)N)cc2)c2ccccc2)cc1 (stereo not drawn)	broth dilution	BW25113	–	> 200 µg/mL
CC(C)Oc1c(NC(=O)c2ccc(NC(=O)[C@H](CC(N)=O)NC(=O)c3ccc(NC(=O)c4ccc(C#N)c(Cl)c4)cc3)cc2)ccc(C(=O)Nc2ccc(C(=O)O)cc2)c1O	–	DSM1116	–	< 0.03 µg/mL
Clc1ccc(-c2nc3ccccc3[nH]2)c(Cl)c1	broth dilution	ATCC25922	–	128 µg/mL
CC1=NN(CNC(=O)c2ccccc2)C(=O)C1=NNn1c(-c2ccccc2)nc2ccccc2c1=O	broth dilution	–	24 h	51.9 µM
CN(C)[C@@H]1C(O)=C(C(N)=O)C(=O)[C@@]2(O)C(O)=C3C(=O)c4c(O)cccc4[C@@](C)(O)[C@H]3C[C@@H]12	–	ATCC25922	–	4 µg/mL
Cc1ccc(C)n1-c1ccc(-c2nnc(-c3c(Cl)cccc3Cl)[nH]2)cc1	broth dilution	ATCC10536	18 h	62.5 µg/mL
O=C(CCCCCCCC[P+](c1ccccc1)(c1ccccc1)c1ccccc1)Nc1ccc(O)c(O)c1.[Br-]	broth dilution	ATCC25922	18 h	> 32 µg/mL
Cc1ccc2nc(-c3ccncc3)[nH]c2c1	broth dilution	ATCC25922	–	64 µg/mL
CNc1cccc2cc(C(=O)Nc3ccc(C(=O)O)cc3)c(=O)[nH]c12	broth dilution	ATCC25922	–	64 µg/mL
Cc1ccc2nc(-c3cccc([N+](=O)[O-])c3)[nH]c2c1	broth dilution	ATCC25922	–	256 µg/mL
CC(C)Oc1c(NC(=O)c2ccc(NC(=O)[C@H](CC(N)=O)NC(=O)c3ccc(NC(=O)c4ccc(F)cc4)cc3)cc2)ccc(C(=O)Nc2ccc(C(=O)O)cc2)c1O	–	DSM1116	–	0.5 µg/mL
N=C(N)c1ccc(OCc2ccc(Br)cc2COc2ccc(C(=N)N)cc2)cc1	–	BW25113	–	≥ 100 µg/mL
COc1c(C)c(OC)c(C(=O)/C=C/c2ccccc2)c(OC)c1C	broth dilution	ATCC25922	–	5000 µg/mL
CCCCCCC#Cc1cncc(-c2nnc(SCc3ccc(C#N)cc3)n2C)c1	–	–	–	≥ 20 µg/mL
N=C(N)c1ccc(OCCCCCOc2ccc(C(=N)N)cc2)cc1	broth dilution	BW25113	–	200 µg/mL
Cc1ccc2nc(-c3ccc([N+](=O)[O-])cc3)n(Cc3ccccc3Cl)c2c1	broth dilution	ATCC25922	–	32 µg/mL
CC(NCCCNC(=O)c1ccc(Cl)s1)c1cc2cc(Br)ccc2[nH]1 (stereo not drawn)	broth dilution	ATCC25922	–	32 µg/mL
N=C(N)c1ccc(OCc2cc(COc3ccc(C(=N)N)cc3)cc(-c3ccccc3)c2)cc1	broth dilution	W3110	–	100 µg/mL
CC(C)COc1c(NC(=O)c2ccc(NC(=O)[C@H](CC(N)=O)NC(=O)c3ccc(NC(=O)c4ccc(C#N)cc4)cc3)cc2)ccc(C(=O)Nc2ccc(C(=O)O)cc2)c1O	–	DSM1116	–	0.25 µg/mL
COc1c(C)c(OC(C)=O)c(C)c(O)c1C(=O)/C=C/c1ccccc1	broth dilution	ATCC25922	–	5000 µg/mL
N=C(N)c1cccc(OCc2ccc(COc3cccc(C(=N)N)c3)cc2)c1	broth dilution	BW25113	–	> 200 µg/mL
CC(C)Oc1c(NC(=O)c2ccc(NC(=O)[C@H](CC(N)=O)NC(=O)c3ccc(NC(=O)c4ccc([N+](=O)[O-])cc4)cc3)cc2)ccc(C(=O)Nc2ccc(C(=O)O)c(F)c2)c1O	–	DSM1116	–	1 µg/mL
C=CCn1c(-c2ccc(Cl)c(Cl)c2)nc2ccccc21	broth dilution	ATCC25922	–	64 µg/mL
